Bioassay records: PubChem, Columbia University Molecular Screening Center
Only a selection was taken, and hits are over-represented in it overall.
Insulin prom act = TRM-6 insulin promoter activation; TRM-6 cells (human fetal islet line), insulin promoter eGFP reporter, imaging; plate-scaled: unstimulated 0, stimulated control 100; activation, % at 2 µM; actives 0.81% (n = 130,000); AID 1296;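 active = activation at 2 µM above a set limit, confirmed on inspection of the cell images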;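 note: share of cells whose green reporter signal exceeds an intensity cutoff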
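Test system: TRM-6 insulin promoter–eGFP reporter cells / Quantity: 1,000 cells per well / Reagent: tamoxifen inducer, 0.75 µM, in seeding medium / Compound dosing: 2 µM final, single concentration / Schedule: overnight tamoxifen, then two-day compound incubation at 37 °C / Measured by: automated fluorescence imaging of paraformaldehyde-fixed, Hoechst-counterstained cells, green channel / Read-out: percent activation from GFP-positive cell fraction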
Numbers without * were called inactive; [ ] = dose if it differs, or a comment.

SMILES	Insulin prom act
COCCNC(=O)C(=O)NCCN1CCOCC1	494*
COCCN(C(=O)C(C)C)c1nnc(-c2ccc(C)cc2)s1	-6
CCCNC(=O)Cn1c(=O)/c(=C\c2ccc(-c3ccc([N+](=O)[O-])cc3)o2)s/c1=C\C(=O)C(C)(C)C	270*
COc1ccccc1NC(=O)C1CCN(c2ncccn2)CC1	6
CCCOc1ccc(OC(=O)c2ccc(Br)o2)cc1	-9
Cc1ccc(NS(=O)(=O)c2cc(C(=O)N(C)C)ccc2C)cc1C	-7
O=C(c1cnccn1)N(c1ccccc1)C1(C(=O)NC2CCCC2)CCCCC1	100*
COc1ccc(-[n+]2c(C)cc(/C=C3\Sc4ccccc4N3C)cc2C)cc1	400*
CCn1c(SCC(=O)Nc2cccc(NC(=O)c3cccs3)c2)nnc1-c1ccncc1	0
COc1ccccc1CNC(=O)C1CCCN(S(C)(=O)=O)C1 (stereo not drawn)	-7
COCc1cc(C)n(CC(=O)N/N=C/c2ccc(-c3ccc(Cl)c(C(=O)O)c3)o2)c(=O)c1C#N	177
COc1ccc(S(=O)(=O)N2CCC(N3CCN(c4ccccc4)CC3)CC2)cc1	5
Cn1nc(C(=O)Nc2ccc(S(=O)(=O)N3CCCCC3)cc2)ccc1=O	-7
COc1ccccc1-n1c(COc2ccccc2-c2ccccc2)nnc1SCC(=O)c1c(N)n(C)c(=O)n(C)c1=O	-2
COc1cccc2c1C(=O)c1c(O)c3c(c(O)c1C2=O)C[C@@](O)(C(=O)CO)C[C@@H]3O[C@H]1C[C@H](N)[C@H](O)[C@H](C)O1	354*
O=C(C1CCC(Cn2c(=S)[nH]c3ccccc3c2=O)CC1)N1CCN(c2ccccn2)CC1 (stereo not drawn)	0
COc1cc2c(cc1OC)C(CC#N)=NC(C)(C)C2	6
O=C(NC1CCS(=O)(=O)C1)c1cccnc1 (stereo not drawn)	0
Cc1ccc(C2C(C#N)=C(N)N(c3ncn[nH]3)C3=C2C(=O)CC(C)(C)C3)cc1 (stereo not drawn)	-1
Cc1cc(N)ccc1N=Nc1c(C)n(C)n(-c2ccccc2)c1=O	-3
CC(=O)Nc1ccc(C(=O)OCC(=O)NC2CCCCCCC2)cc1	0
O=C(COC(=O)CN1C(=O)C2CCCCC2C1=O)NC1CCS(=O)(=O)C1 (stereo not drawn)	7
COc1ccc(N(CC(=O)Nc2c(C)n(C)n(-c3ccccc3)c2=O)S(=O)(=O)c2ccccc2)cc1OC	8
Cc1ccc(NC(C)c2cc(Cl)ccc2O)cc1 (stereo not drawn)	3
COc1cc(C(=O)NCc2nnc(SCC(=O)Nc3nc4ccccc4s3)o2)cc(OC)c1OC	4
SMILES	Insulin prom act
Cc1cccc(S(=O)(=O)NCCC(=O)OCC(=O)Nc2ccc(C#N)cc2)c1	-10
CC1=C(C(=O)OCCOc2ccccc2)C(c2ccsc2)NC(=O)N1C (stereo not drawn)	0
CNc1nc(C(=O)O)nc(N2CCOCC2)n1	272
Cc1ccc(C(C(=O)NC2CCCC2)N(Cc2cccs2)C(=O)c2csnn2)o1 (stereo not drawn)	0
CCn1c(CC(=O)Nc2ccc(C)c(Cl)c2)nnc1SCC(=O)Nc1nc(C)cs1	450*
CCN(CC)c1ccc(/C=C/C(=O)C2C(=O)C=C(C)OC2=O)cc1 (stereo not drawn)	809*[fluoresces]
CC(C)(C)N1C(=O)c2ccc(C(=O)NCc3ccco3)cc2C1=O	304
Cc1nn(C)cc1C(C(=O)NC1CCCCC1)N(C(=O)Cc1cccs1)c1ccc(C(C)C)cc1 (stereo not drawn)	200*
Nc1nonc1C(=O)OCC(=O)N1CCOCC1	-7
CC(C)NC(=O)/C(C#N)=C\c1ccc(N(C)C)o1	560*
O=C(CCCOc1ccccc1)Nc1cccc([N+](=O)[O-])c1	-77
O=C(Nc1cccc(C(F)(F)F)c1)n1cc(-c2ccccn2)c(N2CCOCC2)n1	9
CCOC(=O)C1(CC2CCCCO2)CCN(Cc2nc(C(C)C)cs2)CC1 (stereo not drawn)	375*
CCC(C)(C)NC(=O)C(c1ccccc1)N(Cc1cccs1)C(=O)Cn1nnc2ccccc21 (stereo not drawn)	-5
Cc1ccc(S(=O)(=O)N2CCC(C(=O)NCc3ccccc3Cl)CC2)cc1	91*
Cc1cccc(C(=O)NN2S(=O)(=O)c3ccccc3S2(=O)=O)c1	8
COc1ccc(NC(=O)c2ccc(C(=O)c3ccccc3)o2)cc1	-90
CC(Sc1nc2ccccc2o1)C(=O)O (stereo not drawn)	6
N#CC1=C(N)SC(N)=C(C#N)C1c1ccoc1	32
O=[N+]([O-])c1ccc(N/N=C2\CC3CC=CC23)cc1 (stereo not drawn)	0
Cc1ccc(CNC(=O)C2CCN(S(=O)(=O)c3c(C)noc3C)CC2)cc1	76*
Cc1cc(=O)oc(C)c1C(=O)Nc1ccc(Cl)cn1	-2
COC(=O)CN1C(=O)S/C(=C/c2cc(C)n(C)c2C)C1=O	-4
O=C(NCc1ccco1)C(c1ccccc1)N(Cc1ccccc1)C(=O)Cn1nnc2ccccc21 (stereo not drawn)	64
COc1cc(/C=N/Nc2nc(N3CCCC3)nc(N3CCCC3)n2)ccc1O	0
SMILES	Insulin prom act
CCOC(=O)C1(Cc2ccccc2)CCN(Cc2ccon2)CC1	7
O=C(Nc1cccc(-c2nc3cccnc3s2)c1)c1ccco1	481*
Cn1c(CNC(=O)c2ccc(F)cc2)nc2ccccc21	0
Cc1ccc(CCNC(=O)C2CCN(S(=O)(=O)c3cccc4nsnc34)CC2)cc1	7
CCC(=O)Nc1nnc(SCC(=O)Nc2ccc(F)cc2)s1	8
COc1cc2c(cc1OC)-c1cc(OCc3ccccc3Cl)nc(=O)n1CC2	-66
CCOC(=O)/C=C1\NC(C)(C)Cc2cc(OC)c(OC)cc21	-72
Cc1ccc(-c2ccc(CCC(=O)O)n2CC(=O)O)cc1	-4
CSc1cccc(NC(=O)CSc2ccc(C)cc2)c1	-7
O=C(NC1CCCc2ccccc21)C1CCN(S(=O)(=O)c2ccccc2F)CC1 (stereo not drawn)	0
Cc1ccc(C(=O)COC(=O)CCc2nc3ccccc3[nH]c2=O)cc1C	0
O=S(=O)(c1cccc(-c2nnc3n2CCCCC3)c1)N1CCCC1	0
O=C(O)c1cn(Cc2ccccc2)c2ccccc2c1=O	383*
COc1ccc(C(=O)N2CCC(C(=O)O)CC2)cc1	-6
c1cc2c(cc1CN1CCOCC1)OCO2	3
CCC1CCCCN1CCCNC(=O)C1CCN(S(=O)(=O)N2CCCCC2)CC1 (stereo not drawn)	215*
COc1cc(C)c(CNC2CCCCC2)cc1C	10
Cc1ccc(NC(=O)C(=O)NCCN2CCN(S(=O)(=O)c3ccccc3)CC2)cc1C	-7
CCC(CC)C(=O)N1CCN(Cc2nc3ccccc3c(=O)[nH]2)CC1	-10
Nn1c(SCc2nc3ccccn3c2Br)nnc1-c1cccnc1	-3
C=CCn1c(SCC(=O)NC2CCCCC2)nnc1-c1ccc(OC)cc1	114
CN(C)c1ccc(NC(=O)COC(=O)c2cc(=O)c3ccccc3o2)cc1	-67
CC(=O)c1ccc(OC(=O)N(c2ccccc2)c2ccccc2)cc1	-9
CN1C2C=C3C(C#N)=C(N)C(C#N)(C#N)C(c4ccc(Br)cc4)C3C1CC2 (stereo not drawn)	281
CCC(C)(C(=O)NC1CCCCC1)N(C(=O)CNC(C)=O)c1c(C)n(C)n(-c2ccccc2)c1=O (stereo not drawn)	-7
SMILES	Insulin prom act
CCSc1nnc(-c2ccc(S(=O)(=O)N3CCCC3)cc2)n1C	0
Cc1cc(C)n2nc(N)c(N=Nc3cccc(Cl)c3)c2n1	-62
Cc1cc(C)nc(SCC(=O)N/N=C/c2cccn2-c2ccc(O)cc2)n1	106*
O=C(Cn1cccc1C(=O)c1ccccc1)NCc1ccc(Cl)cc1	7
CC(CC(=O)Nc1nc2ccccc2[nH]1)c1ccccc1 (stereo not drawn)	0
Cc1cc(NC(=O)Cc2cccs2)nn1CC(=O)NCc1ccco1	169
O=C(Nc1cc(C(F)(F)F)ccc1N1CCOCC1)c1cncc(Br)c1	-4
C=CCn1c(SCCN2CCCC2)nc2c([nH]c3ccccc32)c1=O	-8
COc1ccc(S(=O)(=O)Nc2ccc(N(C)C(C)=O)cc2)cc1	103*
